Test [1] addresses T1, OR5K1 (Homo sapiens, UniProt Q8NHB7).
T1 sequence (Q8NHB7 1-308): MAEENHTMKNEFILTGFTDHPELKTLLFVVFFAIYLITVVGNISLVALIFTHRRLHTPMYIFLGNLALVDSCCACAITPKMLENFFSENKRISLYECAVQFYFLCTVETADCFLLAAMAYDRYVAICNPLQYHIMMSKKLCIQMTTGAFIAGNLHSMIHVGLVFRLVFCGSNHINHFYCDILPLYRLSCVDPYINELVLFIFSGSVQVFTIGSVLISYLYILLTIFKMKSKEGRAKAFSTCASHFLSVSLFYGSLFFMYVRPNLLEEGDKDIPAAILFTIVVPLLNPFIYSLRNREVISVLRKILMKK
As to the kind of experiment: cAMPr fluorescence imaging in transfected HEK293T cells. In kind it is cell-based. The procedure, abridged:
(§1)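 HEK293T cells stably expressing the cpGFP-based cAMP sensor cAMPr, on collagen-coated glass dishes, transfected with Rho-tagged receptor (N-terminal 20 residues of bovine rhodopsin) plus RTP1S. Each odorant concentration was tested in a separate experiment, with or without fibronectin, and curves were fitted for EC50 and Hill coefficient.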

Test [2] concerns the target T2, OR8D1 (Homo sapiens, UniProt Q8WZ84).
T2 sequence (Q8WZ84 1-308): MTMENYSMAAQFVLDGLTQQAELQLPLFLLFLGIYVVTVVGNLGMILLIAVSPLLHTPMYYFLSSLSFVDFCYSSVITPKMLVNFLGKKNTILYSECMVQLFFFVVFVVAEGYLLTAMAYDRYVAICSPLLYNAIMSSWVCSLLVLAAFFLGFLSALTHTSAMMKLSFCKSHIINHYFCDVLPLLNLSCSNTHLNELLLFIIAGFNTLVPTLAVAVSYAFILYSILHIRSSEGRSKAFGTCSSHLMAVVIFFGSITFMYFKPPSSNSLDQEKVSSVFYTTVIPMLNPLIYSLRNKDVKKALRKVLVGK
In words: cAMPr fluorescence imaging in transfected HEK293T cells. In kind it is cell-based.

The target of test [3] is T3, Olfr73 (mOR-EG) (Mus musculus, UniProt Q920P2).
T3 sequence (Q920P2 1-313): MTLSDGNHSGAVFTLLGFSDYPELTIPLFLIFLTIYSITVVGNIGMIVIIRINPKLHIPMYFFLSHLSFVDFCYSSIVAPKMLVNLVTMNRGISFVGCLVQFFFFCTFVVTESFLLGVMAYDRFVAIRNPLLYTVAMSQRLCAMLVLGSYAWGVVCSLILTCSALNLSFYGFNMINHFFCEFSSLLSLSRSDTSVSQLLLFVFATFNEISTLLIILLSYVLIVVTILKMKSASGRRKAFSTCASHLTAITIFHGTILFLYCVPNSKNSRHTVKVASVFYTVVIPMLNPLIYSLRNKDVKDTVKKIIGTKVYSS
The test is described as above. In kind it is cell-based.

For test [4], the target named is T4, OR51E1 (Homo sapiens, UniProt Q8TCB6).
T4 sequence (Q8TCB6 1-318): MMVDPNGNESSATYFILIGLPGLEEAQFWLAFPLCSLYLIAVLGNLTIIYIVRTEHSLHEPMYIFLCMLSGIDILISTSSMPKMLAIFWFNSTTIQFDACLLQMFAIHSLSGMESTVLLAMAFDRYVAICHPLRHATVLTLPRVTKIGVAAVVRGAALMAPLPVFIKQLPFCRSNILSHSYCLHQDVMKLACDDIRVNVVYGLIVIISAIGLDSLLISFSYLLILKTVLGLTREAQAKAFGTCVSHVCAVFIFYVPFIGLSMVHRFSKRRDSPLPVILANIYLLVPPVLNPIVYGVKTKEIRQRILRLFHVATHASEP
In words: cAMPr fluorescence imaging in transfected HEK293T cells. In kind it is cell-based. The essentials:
as §1

For test [5], the target named is T5, OR5P3 (Homo sapiens, UniProt Q8WZ94).
T5 sequence (Q8WZ94 1-311): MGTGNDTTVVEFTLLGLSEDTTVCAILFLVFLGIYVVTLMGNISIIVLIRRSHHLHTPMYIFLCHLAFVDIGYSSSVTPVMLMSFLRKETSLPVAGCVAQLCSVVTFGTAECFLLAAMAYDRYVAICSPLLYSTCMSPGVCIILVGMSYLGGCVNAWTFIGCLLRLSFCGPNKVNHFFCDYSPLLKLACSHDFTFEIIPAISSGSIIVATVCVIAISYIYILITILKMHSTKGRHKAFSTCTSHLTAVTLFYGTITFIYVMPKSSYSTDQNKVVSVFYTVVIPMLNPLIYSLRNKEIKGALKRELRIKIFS
The test is described as above. In kind it is cell-based. The procedure, abridged: as §1

Test [6] concerns the target T6, OR5AN1 (Homo sapiens, UniProt Q8NGI8).
T6 sequence (Q8NGI8 1-311): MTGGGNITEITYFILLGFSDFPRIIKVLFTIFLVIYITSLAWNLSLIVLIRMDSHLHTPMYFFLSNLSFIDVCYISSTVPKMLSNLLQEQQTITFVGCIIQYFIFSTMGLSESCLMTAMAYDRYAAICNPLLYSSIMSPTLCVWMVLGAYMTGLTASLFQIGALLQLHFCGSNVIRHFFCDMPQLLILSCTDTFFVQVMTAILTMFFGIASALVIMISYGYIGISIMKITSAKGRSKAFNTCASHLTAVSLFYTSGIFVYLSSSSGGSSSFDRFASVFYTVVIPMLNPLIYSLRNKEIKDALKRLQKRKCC
As to the kind of experiment: cAMPr fluorescence imaging in transfected HEK293T cells. In kind it is cell-based.

In test [7] the target is T7, OR2W1 (Homo sapiens, UniProt Q9Y3N9).
T7 sequence (Q9Y3N9 1-320): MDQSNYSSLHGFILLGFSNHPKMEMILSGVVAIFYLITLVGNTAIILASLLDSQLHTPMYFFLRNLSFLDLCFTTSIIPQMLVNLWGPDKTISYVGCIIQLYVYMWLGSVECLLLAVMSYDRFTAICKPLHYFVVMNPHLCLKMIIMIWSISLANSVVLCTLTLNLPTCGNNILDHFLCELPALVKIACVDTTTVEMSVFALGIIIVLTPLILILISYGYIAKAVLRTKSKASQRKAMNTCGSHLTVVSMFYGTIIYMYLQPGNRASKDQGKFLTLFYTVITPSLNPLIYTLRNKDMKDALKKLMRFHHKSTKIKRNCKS
The description is as above. In kind it is cell-based.

Test [8] deals with T8, OR2J2 (Homo sapiens, UniProt O76002).
T8 sequence (O76002 1-312): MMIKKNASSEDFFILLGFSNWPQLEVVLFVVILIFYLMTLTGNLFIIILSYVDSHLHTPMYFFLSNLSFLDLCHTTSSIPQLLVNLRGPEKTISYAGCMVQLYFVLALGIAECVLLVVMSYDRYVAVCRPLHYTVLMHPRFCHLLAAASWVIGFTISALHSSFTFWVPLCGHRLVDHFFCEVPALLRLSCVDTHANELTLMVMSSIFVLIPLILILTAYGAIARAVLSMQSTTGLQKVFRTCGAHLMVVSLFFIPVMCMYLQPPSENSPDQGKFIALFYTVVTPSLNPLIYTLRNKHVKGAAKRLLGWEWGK
In words: cAMPr fluorescence imaging in transfected HEK293T cells. In kind it is cell-based. The essentials: as §1

Test [9] addresses OR1D2; OR1D1 (Table 2) (Homo sapiens, UniProt P34982). As to the kind of experiment: cell-based.

The structures appear in SMILES notation.

A word on the EC50: it is the concentration needed to bring the measured effect to its halfway point. Low readings indicate an effect from little substance, high ones a need for much substance.

Chain of OR1D2; OR1D1 (Table 2) (P34982 whole entry): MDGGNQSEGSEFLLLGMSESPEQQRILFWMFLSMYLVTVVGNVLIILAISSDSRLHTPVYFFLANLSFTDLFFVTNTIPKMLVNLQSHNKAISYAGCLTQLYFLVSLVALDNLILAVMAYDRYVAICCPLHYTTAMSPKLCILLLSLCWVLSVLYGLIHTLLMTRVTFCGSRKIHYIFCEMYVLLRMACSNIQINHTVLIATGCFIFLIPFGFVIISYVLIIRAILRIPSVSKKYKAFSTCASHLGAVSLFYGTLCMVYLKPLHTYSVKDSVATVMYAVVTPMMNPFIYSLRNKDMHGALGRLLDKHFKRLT

In test [1], `Cc1nccnc1C` [2,3-dimethyl pyrazine] yielded an EC50 of 12000 µM. `CC1=C(O)C(=O)CC1` [cyclotene] showed an EC50 in [2] of 1100 µM. In test [3], `C=CCc1ccc(O)c(OC)c1` [eugenol] had an EC50 of 154 µM. Consider `CC(C)CC(=O)O` [isovaleric acid], for which, in test [4], the EC50 came out at 840 µM. As to `COC(=O)c1ccccc1N` [methyl anthranilate], a half-maximal effect in [5] (EC50) was put at 2200 µM. Compound `CC1CCCCCCCCCCCCC(=O)C1` (centres unmarked) [muscone] came in with an EC50 in [6] of 290 µM. `CCCCCOC(C)=O` [pentyl acetate] came in with a 50% effective concentration (EC50) in test [7] of 44 µM. With `CC1=C(O)C(=O)OC1C` (centres unmarked) [sotolon], the midpoint of the response in [2], the EC50, lay at 7.7 µM. Compound `OCCc1ccccc1` [β-phenylethyl alcohol] came in with an EC50 in [7] of 1500 µM. With `CCCCCCCC1CCC(=O)O1` (centres unmarked) [γ-undecalactone], the EC50 in test [8] stood at 250 µM; in test [9], 150 µM.

Values taken from paper PMC12077508 (Science Advances, 2025).
